Results taken from ChEMBL document CHEMBL1938268, “Synthesis, characterization and in vitro biological evaluation of some novel diarylsulfonylureas as potential cytotoxic and antimicrobial agents” (Bioorg Med Chem Lett, 2012).
≈ marks a conversion by molar mass, not a printed value.

Columns and labels:
[1] = system: Proteus vulgaris; assay: Antibacterial activity against Proteus vulgaris NCIM 2813 after 24 hrs by agar well diffusion assay; format: functional; conditions: NCIM 2813, 24 h
Outline: (§1)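 Agar well diffusion per NCCLS; NCIM standard strains. Nutrient agar seeded with 0.1 mL bacterial suspension in sterile 0.85% saline at 10⁵ CFU/mL. Plates in triplicate, 37 0.5 °C, 24 h. MIC taken as lowest concentration giving complete growth inhibition.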

[2] = system: Bacillus pumilus; assay: Antibacterial activity against Bacillus pumilus NCIM 2327 after 24 hrs by agar well diffusion assay; conditions: NCIM 2327, 24 h
[3] = system: Bacillus subtilis; assay: Antibacterial activity against Bacillus subtilis NCIM 2063 after 24 hrs by agar well diffusion assay; format: functional; conditions: NCIM 2063, 24 h; outline: as §1
[4] = system: Micrococcus luteus; assay: Antibacterial activity against Micrococcus luteus NCIM 2155 after 24 hrs by agar well diffusion assay; format: functional; conditions: NCIM 2155, 24 h; outline: as §1
[5] = system: Penicillium chrysogenum; assay: Antifungal activity against Penicillium chrysogenum NCIM 738 after 48 hrs by agar well diffusion assay; format: functional; conditions: NCIM 738, 48 h
Outline: (§2)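 Fungal spore suspensions in sterile distilled water set to final 10⁶ CFU/mL; 0.1 mL spread on Potato-Dextrose-Agar. NCCLS agar well diffusion with NCIM standard strains: 6 mm wells given 0.1 mL compound diluted in 1% DMSO, final 16 to 512 µg/mL. Triplicate plates held 48 h at 28 0.2 °C. MIC is lowest concentration fully inhibiting growth.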

[6] = system: Candida albicans; assay: Antifungal activity against Candida albicans NCIM 3102 after 48 hrs by agar well diffusion assay; format: functional; conditions: NCIM 3102, 48 h; outline: as §2
[7] = system: Klebsiella pneumoniae; assay: Antibacterial activity against Klebsiella pneumoniae NCIM 5082 after 24 hrs by agar well diffusion assay; format: functional; conditions: NCIM 5082, 24 h; outline: as §1
[8] = Toxicity against Brine shrimp nauplii after 24 hrs; format: organism-based; conditions: artemia salina, in vivo; read-out: ED50
Outline: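 Artemia salina nauplii hatched 38 h in sterile brine (sea salt 38 g/L, pH 8.5) under aeration; 10 nauplii per vial exposed to graded compound concentrations in 5 mL final volume, 37 °C, 24 h under incandescent light. Survivors counted; percent lethality versus vehicle-treated controls; ED50 from probit analysis; podophyllotoxin positive control.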

[9] = system: Aspergillus niger; assay: Antifungal activity against Aspergillus niger NCIM 548 after 48 hrs by agar well diffusion assay; format: functional; conditions: NCIM 548, 48 h; outline: as §2
[10] = system: Escherichia coli; assay: Antibacterial activity against Escherichia coli NCIM 2065 after 24 hrs by agar well diffusion assay; format: functional; conditions: NCIM 2065, 24 h; outline: as §1
[11] = system: Aspergillus oryzae; assay: Antifungal activity against Aspergillus oryzae NCIM 643 after 48 hrs by agar well diffusion assay; format: functional; conditions: NCIM 643, 48 h; outline: as §2
[12] = system: Staphylococcus aureus; assay: Antibacterial activity against Staphylococcus aureus NCIM 2079 after 24 hrs by agar well diffusion assay; format: functional; conditions: NCIM 2079, 24 h; outline: as §1
[13] = system: Pseudomonas aeruginosa; assay: Antibacterial activity against Pseudomonas aeruginosa NCIM 2036 after 24 hrs by agar well diffusion assay; format: functional; conditions: NCIM 2036, 24 h; outline: as §1

Row | Compound | MIC [1] | MIC [2] | MIC [3] | MIC [4] | MIC [5] | MIC [6] | MIC [7] | LC50 at 24 h [8] | MIC [9] | MIC [10] | MIC [11] | MIC [12] | MIC [13]
1 | Cc1ccc(S(=O)(=O)NC(=O)Nc2ccccc2C(=O)/C=C/c2cccc(Br)c2)cc1 | 16 µg/mL (≈ 32 µM) | 16 µg/mL (≈ 32 µM) | 16 µg/mL (≈ 32 µM) | 16 µg/mL (≈ 32 µM) | 128 µg/mL (≈ 256 µM) | 128 µg/mL (≈ 256 µM) | 128 µg/mL (≈ 256 µM) | 4.02 µg/mL (≈ 8.05 µM) | 64 µg/mL (≈ 128 µM) | 16 µg/mL (≈ 32 µM) | 128 µg/mL (≈ 256 µM) | 64 µg/mL (≈ 128 µM) | 32 µg/mL (≈ 64.1 µM)
2 | CCOc1cc(/C=C/C(=O)c2ccccc2NC(=O)NS(=O)(=O)c2ccc(C)cc2)ccc1O | 512 µg/mL (≈ 1070 µM) | 64 µg/mL (≈ 133 µM) | 128 µg/mL (≈ 266 µM) | 512 µg/mL (≈ 1070 µM) | 512 µg/mL (≈ 1070 µM) | 512 µg/mL (≈ 1070 µM) | 512 µg/mL (≈ 1070 µM) | 19.2 µg/mL (≈ 40 µM) | 512 µg/mL (≈ 1070 µM) | 64 µg/mL (≈ 133 µM) | 512 µg/mL (≈ 1070 µM) | 128 µg/mL (≈ 266 µM) | 128 µg/mL (≈ 266 µM)
3 | Cc1ccc(S(=O)(=O)NC(=O)Nc2ccccc2C(=O)/C=C/c2ccc(N(C)C)cc2)cc1 | 128 µg/mL (≈ 276 µM) | 64 µg/mL (≈ 138 µM) | 64 µg/mL (≈ 138 µM) | 128 µg/mL (≈ 276 µM) | 256 µg/mL (≈ 552 µM) | 128 µg/mL (≈ 276 µM) | 128 µg/mL (≈ 276 µM) | 38.1 µg/mL (≈ 82.2 µM) | 256 µg/mL (≈ 552 µM) | 64 µg/mL (≈ 138 µM) | 256 µg/mL (≈ 552 µM) | 64 µg/mL (≈ 138 µM) | 64 µg/mL (≈ 138 µM)
4 | Cc1ccc(S(=O)(=O)NC(=O)Nc2ccccc2C(=O)/C=C/c2ccc(F)cc2)cc1 | 16 µg/mL (≈ 36.5 µM) | 32 µg/mL (≈ 73 µM) | 16 µg/mL (≈ 36.5 µM) | 64 µg/mL (≈ 146 µM) | 64 µg/mL (≈ 146 µM) | 64 µg/mL (≈ 146 µM) | 16 µg/mL (≈ 36.5 µM) | 3.96 µg/mL (≈ 9.03 µM) | 64 µg/mL (≈ 146 µM) | 32 µg/mL (≈ 73 µM) | 64 µg/mL (≈ 146 µM) | 32 µg/mL (≈ 73 µM) | 32 µg/mL (≈ 73 µM)
5 | Cc1ccc(S(=O)(=O)NC(=O)Nc2ccccc2C(=O)/C=C/c2ccccc2)cc1 | 512 µg/mL (≈ 1220 µM) | 512 µg/mL (≈ 1220 µM) | 512 µg/mL (≈ 1220 µM) | 512 µg/mL (≈ 1220 µM) | 512 µg/mL (≈ 1220 µM) | 512 µg/mL (≈ 1220 µM) | 512 µg/mL (≈ 1220 µM) | 25 µg/mL (≈ 59.5 µM) | 512 µg/mL (≈ 1220 µM) | 512 µg/mL (≈ 1220 µM) | 512 µg/mL (≈ 1220 µM) | 512 µg/mL (≈ 1220 µM) | 512 µg/mL (≈ 1220 µM)
6 | COc1ccc(/C=C/C(=O)c2ccccc2NC(=O)NS(=O)(=O)c2ccc(C)cc2)cc1 | 128 µg/mL (≈ 284 µM) | 128 µg/mL (≈ 284 µM) | 64 µg/mL (≈ 142 µM) | 128 µg/mL (≈ 284 µM) | 128 µg/mL (≈ 284 µM) | 128 µg/mL (≈ 284 µM) | 128 µg/mL (≈ 284 µM) | 28.1 µg/mL (≈ 62.4 µM) | 128 µg/mL (≈ 284 µM) | 128 µg/mL (≈ 284 µM) | 128 µg/mL (≈ 284 µM) | 128 µg/mL (≈ 284 µM) | 64 µg/mL (≈ 142 µM)
7 | Cc1ccc(S(=O)(=O)NC(=O)Nc2ccccc2C(=O)/C=C/C=C/c2ccccc2)cc1 | 256 µg/mL (≈ 573 µM) | 128 µg/mL (≈ 287 µM) | 128 µg/mL (≈ 287 µM) | 256 µg/mL (≈ 573 µM) | 256 µg/mL (≈ 573 µM) | 256 µg/mL (≈ 573 µM) | 256 µg/mL (≈ 573 µM) | 18.2 µg/mL (≈ 40.8 µM) | 256 µg/mL (≈ 573 µM) | 128 µg/mL (≈ 287 µM) | 256 µg/mL (≈ 573 µM) | 128 µg/mL (≈ 287 µM) | 128 µg/mL (≈ 287 µM)
8 | Cc1ccc(S(=O)(=O)NC(=O)Nc2ccccc2C(=O)/C=C/c2ccccc2O)cc1 | 256 µg/mL (≈ 586 µM) | 512 µg/mL (≈ 1170 µM) | 512 µg/mL (≈ 1170 µM) | 256 µg/mL (≈ 586 µM) | 256 µg/mL (≈ 586 µM) | 256 µg/mL (≈ 586 µM) | 256 µg/mL (≈ 586 µM) | 32.3 µg/mL (≈ 74.1 µM) | 256 µg/mL (≈ 586 µM) | 512 µg/mL (≈ 1170 µM) | 256 µg/mL (≈ 586 µM) | 256 µg/mL (≈ 586 µM) | 512 µg/mL (≈ 1170 µM)
9 | Cc1ccc(S(=O)(=O)NC(=O)Nc2ccccc2C(=O)/C=C/c2cc(O)ccc2[N+](=O)[O-])cc1 | 64 µg/mL (≈ 133 µM) | 16 µg/mL (≈ 33.2 µM) | 16 µg/mL (≈ 33.2 µM) | 64 µg/mL (≈ 133 µM) | 64 µg/mL (≈ 133 µM) | 32 µg/mL (≈ 66.5 µM) | 64 µg/mL (≈ 133 µM) | 18.3 µg/mL (≈ 38 µM) | 64 µg/mL (≈ 133 µM) | 16 µg/mL (≈ 33.2 µM) | 64 µg/mL (≈ 133 µM) | 16 µg/mL (≈ 33.2 µM) | 16 µg/mL (≈ 33.2 µM)
10 | Cc1ccc(S(=O)(=O)NC(=O)Nc2ccccc2C(=O)/C=C/c2c3ccccc3cc3ccccc23)cc1 | 512 µg/mL (≈ 983 µM) | 512 µg/mL (≈ 983 µM) | 512 µg/mL (≈ 983 µM) | 512 µg/mL (≈ 983 µM) | 512 µg/mL (≈ 983 µM) | 512 µg/mL (≈ 983 µM) | 512 µg/mL (≈ 983 µM) | 44.3 µg/mL (≈ 85.1 µM) | 512 µg/mL (≈ 983 µM) | 512 µg/mL (≈ 983 µM) | 512 µg/mL (≈ 983 µM) | 512 µg/mL (≈ 983 µM) | 512 µg/mL (≈ 983 µM)
11 | Cc1ccc(S(=O)(=O)NC(=O)Nc2ccccc2C(=O)/C=C/c2cccc(F)c2)cc1 | 64 µg/mL (≈ 146 µM) | 16 µg/mL (≈ 36.5 µM) | 16 µg/mL (≈ 36.5 µM) | 64 µg/mL (≈ 146 µM) | 64 µg/mL (≈ 146 µM) | 64 µg/mL (≈ 146 µM) | 64 µg/mL (≈ 146 µM) | 4.13 µg/mL (≈ 9.42 µM) | 64 µg/mL (≈ 146 µM) | 16 µg/mL (≈ 36.5 µM) | 64 µg/mL (≈ 146 µM) | 16 µg/mL (≈ 36.5 µM) | 16 µg/mL (≈ 36.5 µM)
